Laboratory results: PMC9827907 (Chemmedchem, 2022)
Like-named read-outs stand apart in the source and are kept apart here.

What was measured:
[1] = system: P. falciparum TM90 C2b; assay: 72-hour [3H]hypoxanthine incorporation assay, field adapted strain TM90 C2b; format: cell-based; conditions: Plasmodium falciparum, TM90, read-out: IC50, TM90 C2b
Method in brief: (§1)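 Intraerythrocytic asexual-stage activity was measured against field-adapted drug-resistant P. falciparum strains. The drug-sensitive NF54 strain served as the wild-type reference, and fold shift was taken relative to NF54. Chloroquine and artesunate were run as control drugs.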

[2] = system: P. falciparum 7G8; assay: 72-hour [3H]hypoxanthine incorporation assay, field adapted strain 7G8; format: cell-based; conditions: Plasmodium falciparum, 7G8, read-out: IC50, 7G8
Method in brief: as §1

[3] = system: P. falciparum K1; assay: 72-hour [3H]hypoxanthine incorporation assay, field adapted strain K1; format: cell-based; conditions: Plasmodium falciparum, K1, read-out: IC50, K1
Method in brief: as §1

[4] = system: P. falciparum Cam3.I; assay: 72-hour [3H]hypoxanthine incorporation assay, field adapted strain Cam3.I; format: cell-based; conditions: Plasmodium falciparum, read-out: IC50, Cam3.I
Method in brief: as §1

[5] = system: P. falciparum Dd2; assay: 72-hour [3H]hypoxanthine incorporation assay, field adapted strain Dd2; format: cell-based; conditions: Plasmodium falciparum, DD2, read-out: IC50, Dd2
Method in brief: as §1

[6] = system: P. falciparum 3D7; assay: In vitro P. falciparum viability assay, 3D7 strain, 72-hour SYBR green; format: cell-based, Plasmodium falciparum; conditions: for IC50: Plasmodium falciparum, 3D7, 72 h, read-out: 3D7 IC50
Method in brief: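 Asexual blood-stage growth inhibition was measured on the 3D7 strain with 72 h exposure to test compound. IC50 values are geometric mean ± SEM of at least two independent experiments.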

[7] = Metabolic stability study using human liver microsomes; format: in vitro ADME; conditions: pooled human liver microsomes
[8] = system: P. falciparum clone A3 (PfeEF2 Y719C); assay: 72 hour concentration-response assay, MMV692140-selected clone A3; format: cell-based, Plasmodium falciparum; conditions: vs parental Dd2-B2, Figure 3
Method in brief: (§2)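 Drug-selected P. falciparum clones carry PfeEF2 point mutations in the chloroquine-resistant Dd2-B2 background and are compared with the parental Dd2-B2 clone. […] Each clone was tested against parent by unpaired t test with Welch's correction.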

[9] = system: P. falciparum clone F8 (PfeEF2 L775F); assay: 72 hour concentration-response assay, M5717-selected clone F8; format: cell-based, Plasmodium falciparum
Method in brief: as §2

[10] = system: P. falciparum clone D6 (PfeEF2 Y186N); assay: 72 hour concentration-response assay, M5717-selected clone D6; format: cell-based, Plasmodium falciparum
Method in brief: as §2

[11] = system: P. falciparum clone E5 (PfeEF2 E134D); assay: 72 hour concentration-response assay, M5717-selected clone E5; format: cell-based, Plasmodium falciparum
Method in brief: as §2

[12] = system: P. falciparum clone D3 (PfeEF2 F770L); assay: 72 hour concentration-response assay, MMV692140-selected clone D3; format: cell-based, Plasmodium falciparum; conditions: IC50 vs Dd2-B2 parent
Method in brief: as §2

[13] = system: P. falciparum Dd2 (PfeEF2); assay: In vitro intraerythrocytic antimalarial activity, lab adapted strain Dd2; format: cell-based; conditions: Plasmodium falciparum, DD2, read-out: IC50, Dd2 (PfeEF2)
Method in brief: (§3)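 Intraerythrocytic asexual-stage activity was measured against laboratory resistant lines, with resistance mutations introduced into a Dd2 wild-type background. Fold shift was taken relative to Dd2 wild type. Strain-matched reference inhibitors were tested on Dd2 wild type and on the mutant lines. Values are means of at least two independent experiments.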

[14] = system: P. falciparum Dd2 (wt); assay: In vitro intraerythrocytic antimalarial activity, Dd2; format: cell-based, Plasmodium falciparum
[15] = system: P. falciparum clone G12 (PfeEF2 L507S); assay: 72 hour concentration-response assay, MMV692140-selected clone G12; format: cell-based, Plasmodium falciparum; conditions: vs parental Dd2-B2, Figure 3
Method in brief: as §2

[16] = system: P. falciparum Dd2 (Pfdhodh); assay: In vitro intraerythrocytic antimalarial activity, lab adapted strain Dd2; format: cell-based, Plasmodium falciparum
Method in brief: as §3

[17] = system: P. falciparum Dd2 (Pfcytb); assay: as above; format: cell-based, Plasmodium falciparum
Method in brief: as §3

[18] = system: P. falciparum Dd2 (Pfpi4k); assay: as above; format: cell-based, Plasmodium falciparum
Method in brief: as §3

[19] = Plasmodium falciparum, DD2, read-out: IC50, Dd2 (wt)

C[C@H]1[C@H](OC(=O)CCC(=O)O)O[C@@H]2O[C@@]3(C)CC[C@H]4[C@H](C)CC[C@@H]1[C@@]24OO3 [Artesunate]
IC50 [1]: 5 nM | IC50 [2]: 2 nM | IC50 [3]: 2 nM | IC50 [4]: 11 nM | IC50 [5]: 6 nM

CCN(CC)CCCC(C)Nc1ccnc2cc(Cl)ccc12 (centres unmarked) [Chloroquine]
IC50 [1]: 140 nM | IC50 [2]: 80 nM | IC50 [3]: 200 nM | IC50 [4]: 180 nM | IC50 [5]: 160 nM

COc1ccc(-n2nnnc2N2CCC(C(=O)N3CCCc4ccccc43)CC2)cc1 [Compound 7, (3,4-Dihydroquinolin-1(2H)-yl)(1-(1-(4-methoxyphenyl)-1H-tetrazol-5-yl)piperidin-4-yl)methanone]
IC50 [6]: 900 ± 140 nM | microsomal CLint at 1 µM [7]: 521 µL/min/mg

Cc1ccccc1-n1nnnc1N1CCC(C(=O)N2CCCc3ccccc32)CC1 [Compound 8, (3,4-Dihydroquinolin-1(2H)-yl)(1-(1-(o-tolyl)-1H-tetrazol-5-yl)piperidin-4-yl)methanone]
IC50 [6]: 1400 ± 20 nM

O=C(C1CCN(c2nnnn2-c2ccc(OC(F)(F)F)cc2)CC1)N1CCCc2ccccc21 [Compound 9]
IC50 [6]: 5500 ± 860 nM

O=C(C1CCN(c2nnnn2-c2ccccc2)CC1)N1CCCc2c(Cl)cccc21 [Compound 17, (5-Chloro-3,4-dihydroquinolin-1(2H)-yl)(1-(1-phenyl-1H-tetrazol-5-yl)piperidin-4-yl)methanone]
IC50 [6]: 600 ± 90 nM

O=C(C1CCN(c2nnnn2-c2ccccc2)CC1)N1CCCc2cc(Cl)ccc21 [Compound 20, (6-Chloro-3,4-dihydroquinolin-1(2H)-yl)(1-(1-phenyl-1H-tetrazol-5-yl)piperidin-4-yl)methanone]
IC50 [6]: > 25000 nM

N#Cc1ccc2c(c1)N(C(=O)C1CCN(c3nnnn3-c3ccccc3)CC1)CCC2 [Compound 22]
IC50 [6]: > 25000 nM

O=C(C1CCN(c2nnnn2-c2ccccc2)CC1)N1CCCc2ccc(Cl)cc21 [Compound 23, (7-Chloro-3,4-dihydroquinolin-1(2H)-yl)(1-(1-phenyl-1H-tetrazol-5-yl)piperidin-4-yl)methanone]
IC50 [6]: > 25000 nM

O=C(C1CCN(c2nnnn2-c2ccccc2)CC1)N1CCCc2ncccc21 [Compound 24, (3,4-Dihydro-1,5-naphthyridin-1(2H)-yl)(1-(1-phenyl-1H-tetrazol-5-yl)piperidin-4-yl)methanone]
IC50 [6]: 10200 ± 750 nM

O=C(C1CCN(c2nnnn2-c2ccccc2)CC1)N1CCCc2cnccc21 [Compound 25, (3,4-Dihydro-1,6-naphthyridin-1(2H)-yl)(1-(1-phenyl-1H-tetrazol-5-yl)piperidin-4-yl)methanone]
IC50 [6]: 10800 ± 650 nM

CC(C)n1nnnc1N1CCC(C(=O)N2CCCc3ccccc32)CC1 [Compound 27, (3,4-Dihydroquinolin-1(2H)-yl)(1-(1-isopropyl-1H-tetrazol-5-yl)piperidin-4-yl)methanone]
IC50 [6]: 5600 ± 920 nM | microsomal CLint at 1 µM [7]: 135 µL/min/mg

O=C(C1CCN(c2nnnn2C2CCCC2)CC1)N1CCCc2ccccc21 [Compound 28, (1-(1-cyclopentyl-1H-tetrazol-5-yl)piperidin-4-yl)(3,4-dihydroquinolin-1(2H)-yl)methanone]
IC50 [6]: 3300 ± 480 nM | microsomal CLint at 1 µM [7]: > 400 µL/min/mg

O=C(C1CCN(c2nnnn2C2CCCCC2)CC1)N1CCCc2ccccc21 [Compound 29]
IC50 [6]: 3500 ± 20 nM | microsomal CLint at 1 µM [7]: > 400 µL/min/mg

O=C(C1CCN(c2nnnn2-c2ccc(F)cc2)CC1)N1CCOc2ccccc21 [Compound 30]
IC50 [6]: 8900 ± 1400 nM | microsomal CLint at 1 µM [7]: 83 µL/min/mg

COc1ccc(-n2nnnc2N2CCC(C(=O)N3CCCc4c(Cl)cccc43)CC2)cc1 [Compound 31]
IC50 [6]: 700 ± 100 nM | microsomal CLint at 1 µM [7]: > 400 µL/min/mg

COc1ccc(-n2nnnc2N2CCC(C(=O)N3CCOc4c(Cl)cccc43)CC2)cc1 [Compound 32]
IC50 [6]: 3600 ± 1200 nM | microsomal CLint at 1 µM [7]: 78 µL/min/mg

O=C(C1CCN(c2nnnn2-c2ccc(N3CCCC3)cc2)CC1)N1CCCc2c(Cl)cccc21 [Compound 33]
IC50 [6]: 110 ± 10 nM | microsomal CLint at 1 µM [7]: > 400 µL/min/mg

O=C(C1CCN(c2nnnn2-c2ccc(N3CCCC3)cc2)CC1)N1CCOc2c(Cl)cccc21 [Compound 34]
IC50 [6]: 1600 ± 81 nM | microsomal CLint at 1 µM [7]: 296 µL/min/mg

O=C(C1CCN(c2nnnn2-c2ccc(N3CCCC3)cc2)CC1)N1CCCc2c(F)cccc21 [Compound 36, (5-fluoro-3,4-dihydroquinolin-1(2H)-yl)(1-(1-(4-(pyrrolidin-1-yl)phenyl)-1H-tetrazol-5-yl)piperidin-4-yl)methanone]
IC50 [6]: 66 ± 8 nM | improvement of antimalarial asexual blood stage in vitro potency ([6]; relative to hit compound 2, 72-hour 3D7 assay): 30 fold | microsomal CLint at 1 µM [7]: > 400 µL/min/mg

O=C(NCCN1CCCC1)c1cc(-c2ccc(CN3CCOCC3)cc2)nc2ccc(F)cc12 [Compound M5717]
Cross resistance of compound 2-selected clone A3 [8]: not cross‐resistant | Fold shift, clone F8 ([9]; IC50 vs Dd2-B2 parent): 3100x fold | IC50 ([9]; Plasmodium falciparum, 72 h, read-out: IC50, clone F8): 660 nM | Fold shift, clone D6 ([10]; IC50 vs Dd2-B2 parent): 14700x fold | IC50 ([10]; Plasmodium falciparum, D6, 72 h, read-out: IC50, clone D6): 3100 nM | Fold shift, clone E5 ([11]; IC50 vs Dd2-B2 parent): 27x fold | IC50 ([11]; Plasmodium falciparum, 72 h, read-out: IC50, clone E5): 5.8 nM | Fold shift, clone D3 [12]: 1.6 fold | IC50 [13]: 3100 nM | IC50 [14, 19]: 2 nM | Cross resistance of compound 2-selected clone G12 [15]: not cross‐resistant

Cc1cc(Nc2ccc(S(F)(F)(F)(F)F)cc2)n2nc(C(C)(F)F)nc2n1 [DSM265]
IC50 ([16]; Plasmodium falciparum, DD2, read-out: IC50, Dd2 (Pfdhodh)): 143 nM | fold shift, Dd2 (Pfdhodh) ([16]; vs Dd2 (wt)): 18 fold | IC50 [14, 19]: 8 nM

COc1cc2[nH]c(C)c(-c3ccc(Oc4ccc(OC(F)(F)F)cc4)cc3)c(=O)c2cc1Cl [ELQ300]
IC50 ([17]; read-out: IC50, Dd2 (Pfcytb), reference compound): 254 nM | fold shift, Dd2 (Pfcytb) ([17]; vs Dd2 (wt)): 13 fold | IC50 ([14]; read-out: IC50, Dd2 (wt), reference compounds): 19 nM

CS(=O)(=O)c1ccc(-c2cnc(N)c(-c3ccc(C(F)(F)F)nc3)c2)cc1 [MMV390048]
IC50 [14, 19]: 21.2 nM | IC50 ([18]; Plasmodium falciparum, DD2, read-out: IC50, Dd2 (Pfpi4k)): 102 nM | fold shift, Dd2 (Pfpi4k) ([18]; vs Dd2 (wt)): 4.8 fold
